Compound activity as filed in PubChem BioAssay.
RGS4 block – human RGS4 inhibition; P49798; HEK293 M3R/RGS4 inducible, Fluo-4 calcium flux; stronger effect = higher value; triggered by carbachol at its EC20; B-score at 10 µM; 310,000 compounds, 0.45% hits; AID 463165;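 active means B-score, a plate-corrected calcium signal, over three deviations above library mean, with baseline fluorescence within five deviations of library mean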;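 further: RGS4 expression induced by doxycycline in cells with stable M3 receptor; B-score is computed from the integrated fluorescence ratio over baseline after carbachol; higher B-score means a larger calcium signal and so more RGS4 inhibition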
Target sequence (P49798 whole entry, looked up): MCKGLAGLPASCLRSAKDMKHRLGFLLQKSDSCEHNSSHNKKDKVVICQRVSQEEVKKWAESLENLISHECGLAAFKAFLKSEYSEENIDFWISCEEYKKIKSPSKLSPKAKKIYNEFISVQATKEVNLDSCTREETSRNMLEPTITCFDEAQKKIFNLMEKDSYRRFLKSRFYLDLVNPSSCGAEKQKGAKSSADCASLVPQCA
MrgX1 ag – agonists of human MrgX1 receptor; MrgX1-HEK293 cells, Fluo-4 calcium fluorescence, agonist mode; stronger effect = higher value; 310,000 compounds, 0.44% hits; B-score at 10 µM; Q96LB2;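 active means calcium response B-score plate-corrected fluorescence ratio at least 3 library SD, with starting fluorescence B-score inside 5 SD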
Target sequence (Q96LB2 whole entry, looked up): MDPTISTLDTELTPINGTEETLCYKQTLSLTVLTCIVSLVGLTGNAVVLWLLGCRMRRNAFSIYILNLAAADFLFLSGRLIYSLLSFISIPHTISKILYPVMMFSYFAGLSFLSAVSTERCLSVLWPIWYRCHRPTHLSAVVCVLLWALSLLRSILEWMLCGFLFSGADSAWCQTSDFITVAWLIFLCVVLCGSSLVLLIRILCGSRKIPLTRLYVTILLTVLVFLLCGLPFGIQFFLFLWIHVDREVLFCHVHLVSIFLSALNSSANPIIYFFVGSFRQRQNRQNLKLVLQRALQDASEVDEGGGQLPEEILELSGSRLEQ
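Assay system: MrgX1-expressing HEK293 cells / Amount: fifteen thousand cells per well / Doses: test compound in the initial addition of three / Timing: cells plated overnight, dye loaded 0.5 h 37 °C, 0.5 h room temperature / Technique: kinetic calcium dye fluorescence, Fluo-4 NW / Control set: positive and negative controls per plate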
RGS4 act – potentiators or activators of RGS4; HEK293 M3R/inducible RGS4, carbachol calcium flux Fluo4; stronger effect = lower value; B-score at 10 µM; 310,000 compounds, 0.92% hits;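 active means B-score of the integrated calcium signal more than 4 SD below the library mean, with starting fluorescence not abnormally high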;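 further: negative B-score means reduced calcium response which marks RGS4 activation or potentiation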
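Material: Inducible-RGS4 HEK293 cells carrying M3 receptor; also added: carbachol at ECmax as muscarinic agonist stimulus; incubation: compound preincubation 20 min at room temperature before agonist; signal: Fluo4-AM (2 µM) calcium-flux fluorescence, kinetic read; measure: integrated calcium ratio converted to B score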
MrgX1 antagonist – blocks BAM8-22 activation of human MrgX1 receptor | Q96LB2 | MRGX1-HEK293 calcium flux, Fluo-4, BAM8-22 antagonism; stronger effect = lower value | B-score at 10 µM | 310,000 compounds, 1.3% hits;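 active means calcium-response B-score plate-corrected more than 3 library SD below zero, starting fluorescence within 5 deviations, no agonist response on first addition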;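 further: peak minus trough fluorescence over baseline after final BAM8-22 challenge near maximal dose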
MrgX1 PAM – human MrgX1 positive allosteric modulation, primary screen | Q96LB2 | MrgX1-HEK293, Fluo-4 calcium flux, FDSS; stronger effect = higher value | B-score at 10 µM | 310,000 compounds, 0.63% hits | AID 588675;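 active means plate-corrected calcium response at least 3 library SD above typical, normal starting fluorescence, not activating the receptor alone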;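 further: compound read alongside a low EC10 to EC30 dose of BAM8-22 agonist; peak minus trough fluorescence over baseline measured at the second addition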
The depositor's hits bear a star. Compounds with a hit are over-represented: about 3.5% of the library has one in this group of screens.

How did Cc1cc(/C=C2/SC(=S)N(c3cccc(C(F)(F)F)c3)C2=O)c(C)n1-c1cccnc1 do in these assays?
RGS4 block: inactive; MrgX1 ag: inactive; RGS4 act: inactive; MrgX1 antagonist: inactive; MrgX1 PAM: 16*

Results for CC1CCC(C(C)C)C(OC(=O)COC(=O)c2ccc(N)cc2)C1 (stereo not given) ?
RGS4 block: inactive; MrgX1 ag: inactive; RGS4 act: inactive; MrgX1 antagonist: inactive; MrgX1 PAM: inactive

Results for O=Cc1ccc(Oc2ccc(F)cc2)nc1 ?
RGS4 block: inactive; MrgX1 ag: inactive; RGS4 act: inactive; MrgX1 antagonist: -4.52*; MrgX1 PAM: inactive

Results for COC(=O)c1cccc(Nc2nc(-c3ccncc3)nc3ccccc23)c1 ?
RGS4 block: inactive; MrgX1 ag: inactive; RGS4 act: inactive; MrgX1 antagonist: inactive; MrgX1 PAM: inactive

Results for CCC1(CC)C(=O)C2=C3C1[C@H](C(=O)OC)CC(C(=O)OC)C[C@H]3[C@H]1C(=O)N(c3ccccc3)C(=O)[C@H]1[C@H]2C (stereo not given in full) ?
RGS4 block: inactive; MrgX1 ag: inactive; RGS4 act: inactive; MrgX1 antagonist: inactive; MrgX1 PAM: inactive

Results for Cc1cccc(-n2c(C)cc(/C=N/n3cnnc3)c2C)c1 ?
RGS4 block: inactive; MrgX1 ag: inactive; RGS4 act: -7.32*; MrgX1 antagonist: inactive; MrgX1 PAM: inactive

What do the screens show for `CCC(Sc1ccc(C(=O)O)cc1)C(=O)O` (stereo not given)?
RGS4 block: inactive; MrgX1 ag: inactive; RGS4 act: inactive; MrgX1 antagonist: inactive; MrgX1 PAM: inactive

Results for Cc1cnc(NC(=O)Nc2ccc(OCc3ccccc3)cc2)c(Br)c1 ?
RGS4 block: inactive; MrgX1 ag: inactive; RGS4 act: inactive; MrgX1 antagonist: inactive; MrgX1 PAM: inactive

What do the screens show for `COc1ccc(C(=O)c2sc3nc(-c4ccccc4)ccc3c2N)cc1`?
RGS4 block: inactive; MrgX1 ag: inactive; RGS4 act: inactive; MrgX1 antagonist: inactive; MrgX1 PAM: 10.7*

What do the screens show for `CCCCNc1c(-c2ccc(OC)c(SC3CCCCC3)c2)nc2cnccn12`?
RGS4 block: inactive; MrgX1 ag: inactive; RGS4 act: -9.96*; MrgX1 antagonist: inactive; MrgX1 PAM: inactive

Results for COC(=O)/C=C1/SC(=NC(=O)c2ccc(Cl)cc2)NC1=O ?
RGS4 block: inactive; MrgX1 ag: inactive; RGS4 act: inactive; MrgX1 antagonist: inactive; MrgX1 PAM: inactive

Results for CN1C(=O)/C(=C\c2ccc(N(C)C)cc2)OC1=S ?
RGS4 block: inactive; MrgX1 ag: 63.1*; RGS4 act: inactive; MrgX1 antagonist: inactive; MrgX1 PAM: inactive

How did CC1=NN(c2ccc([N+](=O)[O-])cc2)C(=O)/C1=C\N(C)C do in these assays?
RGS4 block: inactive; MrgX1 ag: inactive; RGS4 act: inactive; MrgX1 antagonist: inactive; MrgX1 PAM: inactive

Results for O=C(Oc1ccc(-c2cnc3ccccc3n2)cc1)c1cc([N+](=O)[O-])ccc1Cl ?
RGS4 block: inactive; MrgX1 ag: inactive; RGS4 act: inactive; MrgX1 antagonist: -4.93*; MrgX1 PAM: inactive

How did O=C(N/N=C/c1cc([N+](=O)[O-])ccc1O)C(O)(c1ccccc1)c1ccccc1 do in these assays?
RGS4 block: inactive; MrgX1 ag: inactive; RGS4 act: inactive; MrgX1 antagonist: inactive; MrgX1 PAM: 9.37*

How did O=C(c1ccc2ccccc2n1)N1CCN(Cc2c(F)cccc2Cl)CC1 do in these assays?
RGS4 block: inactive; MrgX1 ag: inactive; RGS4 act: inactive; MrgX1 antagonist: inactive; MrgX1 PAM: inactive

What do the screens show for `Cc1cc(-c2cc(-c3ccccc3)on2)nc(NC2CCCC2)n1`?
RGS4 block: inactive; MrgX1 ag: inactive; RGS4 act: inactive; MrgX1 antagonist: inactive; MrgX1 PAM: inactive

What do the screens show for `COC(=O)CCC(=O)OC1(C)C(=O)C2=CN(Cc3ccc(OC)cc3)C(c3ccc(OC)cc3)=CC2=C(Br)C1=O` (stereo not given)?
RGS4 block: inactive; MrgX1 ag: inactive; RGS4 act: inactive; MrgX1 antagonist: -4.86*; MrgX1 PAM: inactive

What do the screens show for `CCCc1cc(-c2nc(N)ncc2-c2ccc3c(c2)OCCCO3)c(O)cc1OC`?
RGS4 block: inactive; MrgX1 ag: inactive; RGS4 act: -9.2*; MrgX1 antagonist: inactive; MrgX1 PAM: inactive

Results for Cc1ccc(N2C(=O)C3C=NNC3C2=O)cc1 (stereo not given) ?
RGS4 block: inactive; MrgX1 ag: inactive; RGS4 act: inactive; MrgX1 antagonist: -4.99*; MrgX1 PAM: inactive

Results for CCOC(=O)C(=O)NNc1ccc(C)cc1 ?
RGS4 block: inactive; MrgX1 ag: inactive; RGS4 act: inactive; MrgX1 antagonist: -9.02*; MrgX1 PAM: inactive

Results for CC1CC(C)CN(C(=O)CSc2nc(Cc3cccs3)nc3ccccc23)C1 (stereo not given) ?
RGS4 block: inactive; MrgX1 ag: inactive; RGS4 act: -7.08*; MrgX1 antagonist: inactive; MrgX1 PAM: inactive

Results for O=[N+]([O-])c1cc(-c2nnc(Nc3ccccc3)c3ccccc23)ccc1N1CCOCC1 ?
RGS4 block: inactive; MrgX1 ag: inactive; RGS4 act: inactive; MrgX1 antagonist: inactive; MrgX1 PAM: inactive

What do the screens show for `Cc1ccc(C(=O)c2no[n+]([O-])c2C(=O)c2ccc(C)cc2)cc1`?
RGS4 block: inactive; MrgX1 ag: 31.3*; RGS4 act: -8.82*; MrgX1 antagonist: inactive; MrgX1 PAM: inactive

What do the screens show for `O=C(COc1ccc([N+](=O)[O-])cc1Cl)NCCc1ccccc1`?
RGS4 block: inactive; MrgX1 ag: inactive; RGS4 act: inactive; MrgX1 antagonist: inactive; MrgX1 PAM: 8.95*

How did COCCN1CCN(Cc2cn[nH]c2-c2cc3ccccc3o2)CC1 do in these assays?
RGS4 block: inactive; MrgX1 ag: inactive; RGS4 act: inactive; MrgX1 antagonist: inactive; MrgX1 PAM: inactive

Results for CCOc1ccc(NCc2cccn2-c2nnc(N3CCC(C(=O)NCCCN4CCCCC4)CC3)s2)cc1 ?
RGS4 block: inactive; MrgX1 ag: inactive; RGS4 act: -9.01*; MrgX1 antagonist: inactive; MrgX1 PAM: inactive

What do the screens show for `O=C(CNC(=O)c1cccc(OC(F)F)c1)OCc1cc(=O)n2cc(Br)ccc2n1`?
RGS4 block: inactive; MrgX1 ag: inactive; RGS4 act: inactive; MrgX1 antagonist: inactive; MrgX1 PAM: inactive

What do the screens show for `COc1cccc(/C=C/C(=O)OCC(=O)Nc2cccc(S(=O)(=O)N(C)C)c2)c1`?
RGS4 block: inactive; MrgX1 ag: inactive; RGS4 act: inactive; MrgX1 antagonist: inactive; MrgX1 PAM: inactive

What do the screens show for `CCOc1ccc(N(CC(=O)Nc2ccccc2OCC)S(=O)(=O)c2c(C)noc2C)cc1`?
RGS4 block: inactive; MrgX1 ag: inactive; RGS4 act: inactive; MrgX1 antagonist: inactive; MrgX1 PAM: inactive
